Experimental data taken from ChEMBL document CHEMBL1124158, “Importance of the N-terminal domain of the type II angiotensin antagonist sarmesin for receptor blockade” (J Med Chem, 1988).

Columns and labels:
Rattus norvegicus [1] = species: Rattus norvegicus; assay: Agonistic activity determined by matching the response with an equivalent response to ANG II (human)-evaluated in rat uterus bioassay; assay type: functional
How it was run: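 Uterine horns (defatted) from diethylstilbestrol-primed virgin Sprague-Dawley rats (150-250 g), halved, held under 1 g tension in a 3-mL bath: 150 mM NaCl, 5.6 mM KCl, 0.18 mM NaHCO₃, 1.4 mM glucose, pH 7.0, oxygen-gassed. Isotonic contractions recorded. Agonist activity expressed relative to an equivalent contraction produced by human ANG II.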

Rattus norvegicus [2] = species: Rattus norvegicus; assay: Negative logarithm of the concentration of compound required to reduce the response of EC50 dose of ANG II to the response to half the EC50 dose; assay type: functional, organism-based; conditions: read-out: pA2 (converted)
How it was run: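 Rat isolated uterus: defatted horns from diethylstilbestrol-primed virgin Sprague-Dawley rats (150-250 g), halved, 1 g tension, 3-mL bath of 150 mM NaCl, 5.6 mM KCl, 0.18 mM NaHCO₃, 1.4 mM glucose, pH 7.0, oxygenated. Isotonic contractions to human ANG II. pA2 = −log antagonist concentration lowering the EC50-dose response to that of half the EC50 dose.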

With `CC[C@H](C)[C@H](NC(=O)[C@@H]1CCCN1C(=O)[C@H](Cc1c[nH]cn1)NC(=O)[C@@H](NC(=O)[C@H](Cc1ccc(O)cc1)NC(=O)[C@@H](NC(=O)[C@H](CCCN=C(N)N)NC(=O)CNC)C(C)C)[C@@H](C)CC)C(=O)O` as the compound, how does the Activity (Rattus norvegicus [1]) read?
Its Activity is <0.01%.

What about the Kb (Rattus norvegicus [2]) of the same compound?
The Kb was 7.94 nM.
